Published values pooled from the literature.
Protocols differ between the studies behind these lines.
Organism: Trypanosoma cruzi
Read-out: parasite growth

`c1ccc2c(N3CCCCC3)nc(-c3cnccn3)nc2c1` gave an IC50 of 18.6 µM (imaging; U2OS; intracellular, amastigote).
The IC50 of `O=C(N[C@@H](Cc1ccccc1)C(=O)c1c[nH]nn1)[C@H](Cc1ccccc1)NC(=O)N1CCOCC1` is reported as greater than 64 µM (TULAHUEN; intracellular, amastigote).
The IC50 of `Fc1ccccc1-c1nc(N2CCC(c3ccccn3)C2)c2ccccc2n1` (stereo not drawn) is reported as 5.37 µM (imaging; U2OS; intracellular, amastigote).
`CCCCCCCCCCCCCC#CC(=O)O` has an IC50 of 80 µM (rat Myoblast; intracellular, amastigote).
For `O=C(N[C@@H](Cc1ccccc1)C(=O)c1nc2ccccc2o1)[C@H](Cc1ccccc1)NC(=O)N1CCOCC1`, the IC50 was 31.5 µM (TULAHUEN; intracellular, amastigote).
`CCCCCCCCCCCCCC#CC(=O)O` gave an IC50 of 20.2 µg/mL (rat Myoblast, TULAHUEN; intracellular, amastigote).
`O=C(Cn1ccnc1[N+](=O)[O-])NCc1ccccc1` gave an IC50 of 23 µM (epimastigote).
With `Cc1cc(NC(=O)Nc2ccc3c(c2)OC(F)(F)O3)cc(C(F)(F)F)n1` the IC50 was 1.1 µM (TULAHUEN; intracellular, amastigote).
With `Cn1ccnc1-c1nc(N2CCCCC2)c2ccccc2n1` the IC50 was 3.89 µM (imaging; U2OS; intracellular, amastigote).
The IC50 of `O=C(Nc1ccnc(C(F)(F)F)c1)Nc1cccc2c1OC(F)(F)O2` is reported as 2.9 µM (TULAHUEN; intracellular, amastigote).
`O=C(N[C@H](CCc1ccccc1)C(=O)c1cc(Cc2ccccc2)on1)[C@H](Cc1ccccc1)NC(=O)N1CCOCC1` gave an IC50 of greater than 64 µM (TULAHUEN; intracellular, amastigote).
The IC50 of `C=C1CC[C@@H](O)[C@]2(C)CC[C@H]3C(=C)C(=O)O[C@@H]3[C@@H]12` is reported as greater than 50 µM (72 h, epimastigote).
The IC50 of `COc1ccc(Nc2nc(-c3ccc(C)cc3)nc3ccccc23)cc1` is reported as 3.09 µM (imaging; U2OS; intracellular, amastigote).
`C[Si](C)(C)c1cc(C(=O)[C@H](Cc2ccccc2)NC(=O)[C@H](Cc2ccccc2)NC(=O)N2CCOCC2)no1` (mixture of isomers) has an IC50 of greater than 64 µM (TULAHUEN; intracellular, amastigote).
The IC50 of `C[C@@H]1[C@H](O)[C@@H](C)/C=C/C=C/C=C/C=C/C=C/C=C/C=C/[C@H](O[C@@H]2O[C@H](C)[C@@H](O)[C@H](N)[C@@H]2O)C[C@@H]2O[C@](O)(C[C@@H](O)C[C@@H](O)[C@H](O)CC[C@@H](O)C[C@@H](O)CC(=O)O[C@H]1C)C[C@H](O)[C@H]2C(=O)O` is reported as 0.48 µM (NIH3T3, TULAHUEN; 96 h, intracellular, amastigote).
